Assays:
[1] = target: pepsin from porcine stomach mucosa (Sus scrofa, UniProt P00791); assay: Stability test in simulated gastric fluid; format: in vitro ADME; conditions: 37°C; for Degradation in simulated gastric fluid with pepsin: up to 120 min
How it was run: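 Simulated gastric fluid: 200 mg NaCl and 64 mg porcine pepsin in 100 mL water plus 0.7 mL HCl, pH 1.2. Peptide (10 mg/mL in 0.1 M ammonium bicarbonate, 0.1 mL) mixed with 0.9 mL SGF at 37°C. Sampled at 0, 5, 15, 30, 60 and 120 min; quenched with 0.2 M NaOH; analysed by RP-HPLC. PEG 200, 400, 1000 or 4000 tested at 0%, 20% and 40% in SGF.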

[2] = system: Caco-2 cells; assay: Caco-2 permeability assay; format: in vitro ADME, human; conditions: Caco-2 Transwell, apical to basolateral, RP-HPLC
How it was run: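 Caco-2 cells seeded at 1 × 10^5 cells/well on 0.4 µm Transwell membranes and grown to a monolayer checked by TEER. Medium replaced with HBSS before dosing.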

pepsin from porcine stomach mucosa, sequence (P00791 60-385): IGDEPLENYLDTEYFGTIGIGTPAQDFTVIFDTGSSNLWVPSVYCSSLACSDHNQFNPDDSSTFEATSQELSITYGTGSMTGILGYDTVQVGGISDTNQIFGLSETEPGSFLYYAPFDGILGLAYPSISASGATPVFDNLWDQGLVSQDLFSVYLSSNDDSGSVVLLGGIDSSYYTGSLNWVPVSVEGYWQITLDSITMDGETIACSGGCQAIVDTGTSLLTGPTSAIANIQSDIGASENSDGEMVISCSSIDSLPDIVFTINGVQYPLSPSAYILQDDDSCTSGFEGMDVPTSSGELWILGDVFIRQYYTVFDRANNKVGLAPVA

CCCCCCCCCCCCCCCC(=O)N[C@@H](CCC(=O)NCCCC[C@H](NC(=O)[C@H](C)NC(=O)[C@H](C)NC(=O)[C@H](CCC(N)=O)NC(=O)CNC(=O)[C@H](CCC(=O)O)NC(=O)[C@H](CC(C)C)NC(=O)[C@H](Cc1ccc(O)cc1)NC(=O)[C@H](CO)NC(=O)[C@H](CO)NC(=O)[C@@H](NC(=O)[C@H](CC(=O)O)NC(=O)[C@H](CO)NC(=O)[C@@H](NC(=O)[C@H](Cc1ccccc1)NC(=O)[C@@H](NC(=O)CNC(=O)[C@H](CCC(=O)O)NC(=O)[C@H](C)NC(=O)[C@@H](N)Cc1cnc[nH]1)[C@@H](C)O)[C@@H](C)O)C(C)C)C(=O)N[C@@H](CCC(=O)O)C(=O)N[C@@H](Cc1ccccc1)C(=O)N[C@H](C(=O)N[C@@H](C)C(=O)N[C@@H](Cc1c[nH]c2ccccc12)C(=O)N[C@@H](CC(C)C)C(=O)N[C@H](C(=O)N[C@@H](CCCNC(=N)N)C(=O)NCC(=O)N[C@@H](CCCNC(=N)N)C(=O)NCC(=O)O)C(C)C)[C@@H](C)CC)C(=O)O [LG, liraglutide]
Degradation in simulated gastric fluid with pepsin ([1]; SGF pH 1.2 with pepsin): rapid degradation | Degradation in simulated gastric fluid with pepsin ([1]; SGF pH 1.2 with pepsin, listed as free LG): fully degraded | Degradation in simulated gastric fluid in the absence of pepsin ([1]; SGF pH 1.2 without pepsin): degradation was not observed | Time to entire degradation in simulated gastric fluid, LG with PEG 1000 ([1]; formulation containing PEG 1000, SGF pH 1.2 with pepsin): ≤ 60 min | Time to entire degradation in simulated gastric fluid, LG with PEG 4000 ([1]; formulation containing PEG 4000, SGF pH 1.2 with pepsin): ≤ 60 min | LG at the basolateral side after 2 h treatment [2]: undetected

— PMC10968941 (International Journal of Nanomedicine, 2024)
